Experimental data pooled from the literature.
Compare with care: the assays were run in different laboratories.
Target: RAC-alpha serine/threonine-protein kinase (AKT1, Homo sapiens, UniProt P31749)

O=C(NCCCN1CCOCC1)c1ccc(Nc2nccc(-c3cc4ccccc4s3)n2)cc1 — remaining binding (binding; competition with immobilised ligand; 1 µM): 100%
Nc1ncc2c(n1)-c1c([nH]c3ccc(C#CC4CC4)cc13)CCCC2 — remaining binding (binding; competition with immobilised ligand; 1 µM): 95%
CS(=O)(=O)N1CCCC(NC(=O)[C@H](CCC2CCCCC2)NC(=O)c2ccc(CNc3ncnc4c3nnn4-c3ccccc3)cc2)C1 (stereo partly shown) — remaining binding (cell-free assay; competition with immobilised ligand; 0.1 µM): 100%
O=C(c1ccc(Nc2ncc(Cl)c(-c3cc4ccccc4s3)n2)cc1)N1CCC(N2CCCC2)CC1 — remaining binding (binding; competition with immobilised ligand; 1 µM): 100%
CC(=O)C1=C(C)N(c2cccc(C(F)(F)F)c2)C(=O)N[C@@H]1c1ccc(C#N)nc1 — remaining binding (cell-free assay; competition with immobilised ligand; 1 µM): 90.4%
CC1CCCN1c1nccc(-c2cnn3ncccc23)n1 (stereo not shown) — remaining binding (binding; 1 µM): 100%
CNC(=O)[C@@H]1CC[C@@H](n2c(-c3ccc4cnccc4c3)nc3ccc(C(=O)NCc4cccc(C(N)=O)c4)cc32)C1 — remaining binding (binding; competition with immobilised ligand; 1 µM): 100%
CN(CCCC(F)(F)F)c1nccc(-c2cnn3ncccc23)n1 — remaining binding (binding; 1 µM): 100%
C[C@@H]1CN(c2ccc3ncc(-c4ccc5[nH]nc(C6CC6)c5c4)n3n2)C[C@H](C)O1 — remaining binding (binding; competition with immobilised ligand; 0.5 µM): 100%
CC1=C(C#N)C(c2ccc3c(c2)c(NC(=O)c2ccccc2C)nn3C)C(C#N)=C(C)N1 — remaining binding (cell-free assay; competition with immobilised ligand; 1 µM): 94%
CN(C)c1nccc(-c2cnn3ncccc23)n1 — remaining binding (binding; 1 µM): 100%
C=CC(=O)N1CCC(C(=O)NCC(=O)N2CCN(c3nc(-c4cnc(N)nc4C(F)F)nc(N4CCOCC4)n3)CC2)CC1 — remaining binding (binding; competition with immobilised ligand; 1 µM): 94%
O=C(Nc1cnc(Oc2ccc(F)cc2)nc1)N1CCc2ncccc2[C@@H]1c1ccc(F)cc1 — remaining binding (cell-free assay; competition with immobilised ligand; 1 µM): 100%
COc1ccnn2ncc(-c3ccnc(N(C)C)n3)c12 — remaining binding (binding; 1 µM): 100%
c1cncc(-c2cccc(Nc3nccc(NC4CCCCC4)n3)c2)c1 — remaining binding (binding; competition with immobilised ligand; 10 µM): 71%
N[C@@H]1CCN(c2nccc(-c3cnn4ncccc34)n2)C1 — remaining binding (binding; 1 µM): 100%
C[C@H](c1ccc(F)cc1)N(Cc1cccc(C(=O)O)c1)C(=O)c1cnc2ccccc2c1 — remaining binding (cell-free assay; competition with immobilised ligand; 1 µM): 100%
O=C(Nc1c[nH]nc1C(=O)NC1CCNCC1)c1cc(F)cc(F)c1 — remaining binding (binding; competition with immobilised ligand; 1 µM): 92%
C[C@H]1CCN(c2nccc(-c3cnn4ncccc34)n2)C1 — remaining binding (binding; 1 µM): 92%
CC(C)(C)c1ccc(-c2nc(CBr)nn2-c2cccc(O)c2)cc1 — remaining binding (cell-free assay; competition with immobilised ligand; 10 µM): 94%
c1cnn2ncc(-c3ccnc(N4CCC45COC5)n3)c2c1 — remaining binding (binding; 1 µM): 95%
FC(F)(F)c1ccc2c(c1)nc(-c1cccnc1)n2C1CC1 — remaining binding (cell-free assay; competition with immobilised ligand; 1 µM): 100%
O=C(c1ccc(Nc2nccc(-c3cc4ccccc4s3)n2)cc1)N1CCC(N2CCCC2)CC1 — remaining binding (binding; competition with immobilised ligand; 1 µM): 100%
Cc1nc(N2CC[C@@H](O)C2)ncc1-c1cc(C(F)(F)F)cc2[nH]ncc12 — remaining binding (binding; competition with immobilised ligand; 1 µM): 100%
FC(F)(F)Oc1cccc(-c2cnc3ccc(-c4ccncc4)nn23)c1 — remaining binding (cell-free assay; competition with immobilised ligand; 5 µM): 88%
